ChEMBL document CHEMBL1144427, “Synthesis and in vitro and in vivo antitumor activity of 2-phenylpyrroloquinolin-4-ones” (J Med Chem, 2005)
Where a name gives a salt, the structure may show the parent alone.

Key:
OVCAR-3 = experiment: Cytotoxic activity against human tumor Ovcar-3 cell line; type: functional, cell-based
Summary of the method: (§1)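 Cells kept in RPMI with 10% heat-inactivated FBS and penicillin/streptomycin. MTT assay: 10⁴ cells/well seeded, exposed after 24 h to compound at 0.01–100 µM final for 72 h. MTT was added for 4 h, then SDS/HCl for 18 h at 37 °C, and absorbance read at 550 nm. IC50 is the concentration halving absorbance versus untreated cells, from 6–8 wells in at least two independent experiments.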

[1] = Cytotoxic activity against human tumor Hep 3B cell line; type: functional; settings: Hep3B
Summary of the method: (§2)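 DMEM with 10% heat-inactivated FBS and antibiotics used for culture. Cells plated at 10⁴/well; after 24 h, 72 h exposure to 0.01–100 µM (final) compound. Survival measured by MTT (4 h), SDS/HCl solubilisation for 18 h at 37 °C, absorbance at 550 nm. IC50 is the concentration giving 50% absorbance reduction versus untreated cells, from 6–8 wells across at least two experiments.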

HT-29 = experiment: Cytotoxic activity against human tumor HT-29 cell line; type: functional, cell-based; summary of the method: as §2
[2] = Cytotoxic activity against human tumor NCI-H295 cell line; type: functional, cell-based
Summary of the method: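 Grown in RPMI with 2% FBS, insulin-transferrin-selenium and penicillin/streptomycin. MTT read-out: 10⁴ cells/well, compound 0.01–100 µM final added after 24 h, 72 h exposure. MTT for 4 h, solubilised in SDS/HCl for 18 h at 37 °C, absorbance at 550 nm. IC50 is the concentration cutting absorbance 50% versus control, from 6–8 replicate wells over two or more independent experiments.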

[3] = Cytotoxic activity against human tumor Aro cell line; type: functional, cell-based; summary of the method: as §2
MCF7 = experiment: Cytotoxic activity against human tumor MCF-7 cell line; type: functional, cell-based; summary of the method: as §2
HepG2 = experiment: Cytotoxic activity against human tumor Hep G2 cell line; type: functional, cell-based; summary of the method: as §2
[4] = Cytotoxic activity against human tumor SW 13 cell line; type: functional, cell-based
Summary of the method: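 Maintained in Leibovitz medium with 10% FBS and penicillin/streptomycin. Colorimetric MTT assay: 10⁴ cells/well, compound at 0.01–100 µM final from 24 h after seeding, for 72 h. MTT for 4 h, then SDS in 0.01 N HCl for 18 h at 37 °C, absorbance at 550 nm. IC50 is the concentration halving absorbance versus control, from 6–8 wells in at least two independent runs.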

[5] = Cytotoxic activity against human tumor PT45 cell line; type: functional, cell-based; settings: PT-45; summary of the method: as §1
[6] = Cytotoxic activity against human tumor C8305 cell line; type: functional, cell-based; summary of the method: as §1
A 172 = experiment: Cytotoxic activity against human tumor A-172 cell line; type: functional, cell-based; summary of the method: as §1
[7] = Cytotoxic activity against human tumor PLC/PRF/5 cell line; type: functional; summary of the method: as §2
[8] = Cytotoxic activity against human tumor Mia Paca 2 cell line; type: functional, cell-based; summary of the method: as §1
IGROV-1 = experiment: Cytotoxic activity against human tumor Igrov-1 cell line; type: functional, cell-based; summary of the method: as §1

Row | SMILES | IC50 (OVCAR-3; Homo sapiens, OVCAR-3) [µM] | IC50 [1] [µM] | IC50 (HT-29) [µM] | IC50 ([2]; Homo sapiens, NCI-H295) [µM] | IC50 ([3]; Homo sapiens, ARO) [µM] | IC50 (MCF7; Homo sapiens, MCF7) [µM] | IC50 (HepG2; Homo sapiens, HepG2) [µM] | IC50 ([4]; Homo sapiens, SW13) [µM] | IC50 [5] [µM] | IC50 ([6]; Homo sapiens, C8305) [µM] | IC50 (A 172) [µM] | IC50 ([7]; Homo sapiens, PLC-PRF-5) [µM] | IC50 [8] [µM] | IC50 (IGROV-1; Homo sapiens, IGROV-1) [µM] | other results
1 | Cc1cc(O)c2ccc3[nH]ccc3c2n1 | > 100 | > 100 | > 100 | > 100 | > 100 | > 100 | > 100 | > 100 | > 100 | > 100 | > 100 | > 100 | > 100 | > 100 | 
2 | Cn1ccc2c3nc(-c4ccccc4)cc(O)c3ccc21 | 2 | 1 | 50 | 2 | 5 | 4 | 1 | 0.9 | 100 | 10 | > 100 | 7 | 8 | 3 | 
3 | Oc1cc(-c2cccs2)nc2c1ccc1[nH]ccc12 | 20 | 50 | > 100 | 40 | 80 | 30 | 10 | 50 | 100 | 100 | > 100 | 80 | > 100 | 15 | 
4 | COc1cccc(-c2cc(O)c3ccc4[nH]ccc4c3n2)c1 | 1 | 2 | 50 | 3 | 4 | 1 | 2 | 0.7 | 100 | 10 | > 100 | 7 | 5 | 3 | 
5 | Nc1cccc(-c2cc(O)c3ccc4[nH]ccc4c3n2)c1 [listing 1 of 2 here] |  | > 100 | > 100 | 50 | 70 | 50 | 50 |  | > 100 | 80 | > 100 | 50 | > 100 |  | IC50 (OVCAR-3; ovcar-3): 30 µM; IC50 ([4]; sw 13): 10 µM; IC50 (IGROV-1; igrov-1): 30 µM
6 | O=[N+]([O-])c1ccc(-c2cc(O)c3ccc4[nH]ccc4c3n2)cc1 | 50 | 30 | > 100 | 80 | > 100 | 60 | 100 | 50 | > 100 | > 100 | > 100 | > 100 | > 100 | 60 | 
7 | O=[N+]([O-])c1cccc(-c2cc(O)c3ccc4[nH]ccc4c3n2)c1 | 50 | 50 | > 100 | 60 | 80 | 70 | > 100 | 60 | > 100 | > 100 | > 100 | > 100 | > 100 | 80 | 
8 | Nc1cccc(-c2cc(O)c3ccc4[nH]ccc4c3n2)c1 [listing 2 of 2 here] |  |  |  |  |  |  |  |  |  |  |  |  |  |  | IC50 (OVCAR-3; ovcar-3): > 100 µM; IC50 ([2]; nci-h295): > 100 µM; IC50 ([3]; aro): > 100 µM; IC50 (MCF7; mcf7): > 100 µM; IC50 (HepG2; hepg2): > 100 µM; IC50 ([4]; sw 13): > 100 µM; IC50 ([6]; c8305): > 100 µM; IC50 [7]: > 100 µM; IC50 (IGROV-1; igrov-1): > 100 µM
9 | Oc1cc(-c2ccccc2)nc2c1ccc1[nH]ccc12 | 2 | 4 | 60 | 8 | 8 | 4 | 4 | 3 | 100 | 10 | 100 | 8 | 4 | 5 | 
10 | Oc1ccnc2c1ccc1[nH]ccc12 | > 100 | > 100 | > 100 | > 100 | > 100 | > 100 | > 100 | > 100 | > 100 | > 100 | > 100 | > 100 | > 100 | > 100 | 
11 | CC[C@]1(O)C[C@H]2CN(CCc3c([nH]c4ccccc34)[C@@](C(=O)OC)(c3cc4c(cc3OC)N(C=O)[C@H]3[C@@](O)(C(=O)OC)[C@H](OC(C)=O)[C@]5(CC)C=CCN6CC[C@]43[C@@H]65)C2)C1 [VINCRISTINE SULFATE] | 0.01 | 0.1 | 0.1 | 0.1 | < 0.0001 | 0.01 | 0.1 | 0.001 | 0.1 | 0.1 | > 100 | 0.1 | 0.01 | 0.01 | 
